ABCG2 block – inhibitors of human ABCG2 transporter, ABCB1 counter-screen; AID 1325; inhibition, % at 6.6 µM; actives 0.1% (n = 190,000); IgMXP3 cells, JC-1 efflux, flow cytometry; Q9UNQ0;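 active means inhibition above 80%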;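 further: 0% = DMSO and 100% = nicardipine control wells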
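Test system: IgMXP3 (ABCG2) plus far-red-tagged CCRF-Adr (ABCB1) cells. Reagent: JC-1 dye as substrate. Timing: 10 min exposure at 25 °C with rotation, no wash. Measured by: flow cytometric JC-1 green MFI at 530 nm. Read-out: percent efflux inhibition, scaled nicardipine 100% to DMSO 0%. Control set: nicardipine and DMSO wells.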
ABCB1 block – inhibitors of human ABCB1 transporter, ABCG2 counter-screen; P08183; CCRF-Adr cells, JC-1 efflux, flow cytometry; inhibition, % at 6.6 µM; actives 0.067% (n = 190,000); AID 1326; in the data active means inhibition above about 40%;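 further: 0% = vehicle and 100% = reference inhibitor; higher value means more JC-1 retained so stronger ABCB1 efflux block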
Target sequence (P08183 whole entry, looked up): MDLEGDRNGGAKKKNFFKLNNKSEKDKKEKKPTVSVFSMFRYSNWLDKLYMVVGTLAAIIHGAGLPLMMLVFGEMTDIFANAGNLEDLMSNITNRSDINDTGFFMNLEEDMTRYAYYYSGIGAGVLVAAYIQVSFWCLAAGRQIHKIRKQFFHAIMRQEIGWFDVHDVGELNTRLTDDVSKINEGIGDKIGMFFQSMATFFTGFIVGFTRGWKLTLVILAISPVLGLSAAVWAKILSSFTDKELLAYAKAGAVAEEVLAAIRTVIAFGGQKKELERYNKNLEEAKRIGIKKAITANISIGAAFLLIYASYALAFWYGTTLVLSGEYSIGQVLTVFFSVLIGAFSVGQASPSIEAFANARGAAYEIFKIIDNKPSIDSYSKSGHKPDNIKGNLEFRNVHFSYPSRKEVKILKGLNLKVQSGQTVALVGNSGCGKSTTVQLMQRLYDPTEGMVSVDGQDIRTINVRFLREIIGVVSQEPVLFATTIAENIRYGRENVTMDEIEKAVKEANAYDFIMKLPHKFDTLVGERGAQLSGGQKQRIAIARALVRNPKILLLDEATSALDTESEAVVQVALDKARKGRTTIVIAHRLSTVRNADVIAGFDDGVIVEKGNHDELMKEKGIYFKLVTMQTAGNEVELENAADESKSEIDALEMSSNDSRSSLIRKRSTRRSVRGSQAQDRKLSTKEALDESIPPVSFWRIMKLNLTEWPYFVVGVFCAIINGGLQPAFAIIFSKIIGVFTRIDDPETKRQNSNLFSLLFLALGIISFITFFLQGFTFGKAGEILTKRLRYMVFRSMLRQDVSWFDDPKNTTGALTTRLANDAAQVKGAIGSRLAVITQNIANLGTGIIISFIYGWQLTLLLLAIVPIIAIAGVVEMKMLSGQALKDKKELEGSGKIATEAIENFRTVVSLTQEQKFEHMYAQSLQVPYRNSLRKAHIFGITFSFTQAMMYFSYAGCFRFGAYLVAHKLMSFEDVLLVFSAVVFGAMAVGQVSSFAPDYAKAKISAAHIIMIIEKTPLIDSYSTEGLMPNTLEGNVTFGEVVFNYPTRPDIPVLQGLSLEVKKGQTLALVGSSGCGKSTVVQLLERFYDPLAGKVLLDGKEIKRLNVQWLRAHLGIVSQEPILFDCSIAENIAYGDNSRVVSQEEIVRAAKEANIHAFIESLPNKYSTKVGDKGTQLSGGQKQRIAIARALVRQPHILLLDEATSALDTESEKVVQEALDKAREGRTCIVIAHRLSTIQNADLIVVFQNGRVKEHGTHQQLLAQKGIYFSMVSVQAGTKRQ
Measles CPE – protection of cells from measles virus. AID 841. actives 1.5% (n = 140,000). protection (pct of control), % at 4 µM. Measles virus-infected cells, CPE protection, absorbance; in the data active means protection mostly above about 24%, no sharp cut-off; inactive means mostly below about 26%
FLuc inh counter – inhibits firefly luciferase, flagging false hits in luciferase inhibition screens; inhibition, % at 10 µM; ATPLite firefly luciferase biochemical luminescence, 10 min; actives 1.5% (n = 200,000); AID 1006; P08659;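 active means inhibition above about 50% when tested at 10 µM, limit read from the data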
FLuc stim CS – affects firefly luciferase, flagging false hits in luciferase stimulation screens; P08659; ATPlite luciferase biochemical, luminescence, 10 min; 0 = ATP-free wells, 1 = DMSO control; activation factor at 10 µM; 200,000 tested, under 10 active; AID 1027;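 active means luciferase activation factor, scaled between plate controls, of at least 2 with compound at 10 µM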
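Material: Luciferase/luciferin reagent mix; Doses: test compounds dosed from 2 mM stocks in 100% DMSO; Schedule: 10 min incubation after luciferase reagent addition, room temperature; Measured by: luminescence from luciferase reaction; Read-out: luminescence gain marking luciferase activators.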
DTT redox prof – compounds producing H2O2 with reducing agent – biochemical, NIH compound library profiling, artefact control for MLSCN library redox annotation, primary screen. activation, % at 10 µM. DTT-dependent redox cycling H2O2, phenol red/HRP absorbance; 100% = 100 µM peroxide control, 0% = buffer. actives 0.03% (n = 200,000);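 active means activation of at least 50% relative to the plate's high and low controls in the primary single-dose screen; inactive means activation below 50%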;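 further: compound incubated with DTT at 0.8 mM final as the reducing agent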
* marks the source's active call; other numbers are inactive results; · = not tested or not shown. Most compounds without a hit are left out; they make up all but 2.7% or so of the library.

SMILES	ABCG2 block	ABCB1 block	Measles CPE	FLuc inh counter	FLuc stim CS	DTT redox prof
O=C(CNC(=O)c1cccs1)c1ccc(F)cc1	0.3	0.4	18.2	51.9*	0.5	0.0
Cc1cc(C)cc(NC(=O)CN(Cc2ccccc2)S(C)(=O)=O)c1	2.1	0.6	7.6	-2.2	1	0.5
CN(C)c1cc(O)c(C(=S)Nc2ccccc2)c(N(C)C)c1	18.7	1.0	2.9	1.7	1	-5.0
C/C(=N/OC(=O)C1CC12CCC2)c1ccc(Br)cc1 (configuration not stated)	28.1	1.5	·	29.4	0.7	-0.6
CCC(C)N(C(=O)CSc1ccc(NC(C)=O)cc1)C1CCS(=O)(=O)C1 (configuration not stated)	-0.3	0.0	·	-1.0	1	-0.4
CC(C)CNC(=O)CC(=O)N/N=C/c1ccc(F)cc1	16.7	1.8	8.9	-0.2	1	-0.4
O=C(/C=C/Nc1ccccc1F)c1ccc(Br)cc1	-2.6	-0.6	16.5	79.6*	0.2	0.8
CCC(C)NC(=O)Cn1nc([N+](=O)[O-])c(Cl)c1C (configuration not stated)	1.6	0.6	19.1	-9.0	1.1	1.3
CN=c1scc(C)n1/N=C/c1cc(Br)c(O)c(Br)c1	-2.8	-0.3	·	32.0	0.7	0.3
O=C(/C(C=Nc1cccc(C(F)(F)F)c1)=C(/O)c1ccco1)C(F)(F)F	-0.4	-0.2	11.8	24.1	0.8	0.1
Nc1c(-c2ccccc2)cnc2cc(-c3ccccc3)nn12	2.6	0.1	·	85.5*	0.1	-1.2
CN1CCN(c2ncnc3c2[nH]c2ccc(F)cc23)CC1	4.9	0.6	50.4*	-2.4	1	-1.4
CCC(CC)C(=O)Nc1cc(Cl)ccc1C	3.0	0.2	·	-3.8	1	0.2
C=CCON/C(CCC)=C1\C(=O)C(C(=O)OC)C(C)(C)CC1=NC (configuration not stated)	6.4	0.2	·	-1.2	1	-0.2
C/C(=N\NC(=O)COc1ccc(C#N)cc1)c1ccc(N2CCOCC2)cc1	3.2	0.5	9.2	-0.3	1	-0.6
C/C(=N\NC(=O)COc1ccc(C)cc1C(C)C)c1cc2ccccc2o1	3.7	-0.4	3.6	72.1*	0.3	0.7
CCCCC(c1nnnn1Cc1ccco1)N1CCN(C(=O)c2ccco2)CC1 (configuration not stated)	0.0	0.6	39.5	-1.6	1	0.2
CC(=O)c1ccc(NC(=O)CN2C(=O)/C(=C/C=C/c3ccccc3)SC2=S)cc1	-6.3	-1.3	20.3	1.1	1	0.2
CN(C)c1ccc(NC(=S)c2ccccn2)cc1	7.2	0.4	19.3	94.9*	0.1	-0.2
CC1CC(C)CN(C(=O)C2CCCN(S(=O)(=O)c3cccc4nonc34)C2)C1 (configuration not stated)	2.6	1.7	53.4*	-2.8	1	0.0
CCCSc1nnc(NC(=O)Nc2ccc(F)cc2)s1	3.2	0.7	43.0*	-3.7	1	-2.6
OC(COCc1cccs1)CN1CCN(c2ccccc2Cl)CC1 (configuration not stated)	0.0	-0.1	19.7	-4.9	1	0.5
CCn1c(Sc2ccc(N)cc2Cl)nc2ccccc21	0.1	0.1	23.3	-2.5	1	0.0
CC(=O)NC12CC3CC(C1)CC(C(=O)OCC(=O)c1ccc4c(c1)OCCO4)(C3)C2	3.1	0.9	13.0	57.8*	0.4	1.5
Cc1ccc(OCC(=O)N2CCc3ccccc32)cc1	4.2	1.0	7.0	78.0*	0.2	0.0
CCOc1ccccc1NC(=S)NNS(=O)(=O)c1c(C)cc(C)cc1C	-4.7	0.3	9.7	-2.9	1	0.5
Cc1cc(C)nc(SCc2nnc(SCC(=O)Nc3nccs3)n2Cc2ccco2)n1	2.3	0.3	40.7*	-5.3	1.1	0.9
Cc1ccc(C(=O)N/N=C2\CCCc3ccccc32)c(C)c1	-0.3	0.0	·	47.2	0.5	-0.9
Cc1nc2ccc(NC(=O)c3cccc(S(=O)(=O)N4CC(C)OC(C)C4)c3)cc2s1 (configuration not stated)	1.2	0.8	0.2	-4.9	1	0.1
Cc1ccc(NS(=O)(=O)c2ccc(OCC(=O)NCc3ccco3)cc2)cc1	6.1	0.8	53.3*	-4.4	1	0.0

Source: PubChem BioAssay (several laboratories)
